Experimental data taken from ChEMBL document CHEMBL3351980, “Michael acceptor approach to the design of new salvinorin A-based high affinity ligands for the kappa-opioid receptor” (Eur J Med Chem, 2014).

Key:
[1] = molecular target: T1, Kappa-type opioid receptor (Homo sapiens, UniProt P41145); assay: Displacement of [3H]U69593 from kappa opioid receptor (unknown origin) expressed in HEK293T cells after 1.5 hrs by radioligand binding assay; type: cell-based, HEK-293T
Procedure, shortened: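 HEK293T cells stably expressing KOR were hypotonically lysed in 50 mM Tris-HCl, 10 mM MgCl2, 0.1 mM EDTA, pH 7.4, and membranes were pelleted. Samples were filtered onto PEI-soaked GF/A filters and scintillation counted. Ki came from a one-site competition fit.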

[2] = molecular target: Mu-type opioid receptor (Homo sapiens, UniProt P35372); assay: Displacement of [3H]DAMGO from mu opioid receptor (unknown origin) expressed in HEK293T cells after 1.5 hrs by radioligand binding assay; type: cell-based, HEK-293T
[3] = molecular target: T1, Kappa-type opioid receptor; assay: Inhibition of human kappa opioid receptor expressed in HEK293T cells assessed as inhibition of cAMP production after 30 mins; type: functional, cell-based, HEK-293T
[4] = molecular target: Delta-type opioid receptor (Homo sapiens, UniProt P41143); assay: Displacement of [3H]DADLE from delta opioid receptor (unknown origin) expressed in HEK293T cells after 1.5 hrs by radioligand binding assay; type: cell-based, HEK-293T
[5] = organism: Homo sapiens; assay: Selectivity ratio of Ki for delta opioid receptor (unknown origin) to ratio of Ki for kappa opioid receptor (unknown origin)
[6] = organism: Homo sapiens; assay: Selectivity ratio of Ki for mu opioid receptor (unknown origin) to ratio of Ki for kappa opioid receptor (unknown origin)

Delta-type opioid receptor, sequence (P41143 whole entry): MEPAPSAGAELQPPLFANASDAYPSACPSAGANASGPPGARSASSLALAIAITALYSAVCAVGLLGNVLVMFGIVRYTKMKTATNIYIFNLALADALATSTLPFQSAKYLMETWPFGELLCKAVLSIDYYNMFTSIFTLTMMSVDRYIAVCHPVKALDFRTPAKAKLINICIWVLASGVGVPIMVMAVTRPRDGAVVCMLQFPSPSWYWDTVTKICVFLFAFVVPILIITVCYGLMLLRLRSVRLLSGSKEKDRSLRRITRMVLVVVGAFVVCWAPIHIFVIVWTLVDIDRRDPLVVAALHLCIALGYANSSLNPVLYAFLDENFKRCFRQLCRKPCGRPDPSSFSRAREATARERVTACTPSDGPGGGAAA
T1 sequence (P41145 whole entry): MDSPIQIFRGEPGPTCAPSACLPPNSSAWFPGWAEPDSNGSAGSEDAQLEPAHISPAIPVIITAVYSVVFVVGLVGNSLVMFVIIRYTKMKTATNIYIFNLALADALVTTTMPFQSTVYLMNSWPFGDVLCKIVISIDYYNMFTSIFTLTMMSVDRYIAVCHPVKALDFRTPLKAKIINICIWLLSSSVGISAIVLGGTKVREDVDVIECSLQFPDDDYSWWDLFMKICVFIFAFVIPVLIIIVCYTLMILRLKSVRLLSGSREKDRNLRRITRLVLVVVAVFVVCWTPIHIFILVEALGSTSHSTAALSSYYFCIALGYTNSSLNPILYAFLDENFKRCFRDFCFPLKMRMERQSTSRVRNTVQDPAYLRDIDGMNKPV
Mu-type opioid receptor, sequence (P35372 whole entry): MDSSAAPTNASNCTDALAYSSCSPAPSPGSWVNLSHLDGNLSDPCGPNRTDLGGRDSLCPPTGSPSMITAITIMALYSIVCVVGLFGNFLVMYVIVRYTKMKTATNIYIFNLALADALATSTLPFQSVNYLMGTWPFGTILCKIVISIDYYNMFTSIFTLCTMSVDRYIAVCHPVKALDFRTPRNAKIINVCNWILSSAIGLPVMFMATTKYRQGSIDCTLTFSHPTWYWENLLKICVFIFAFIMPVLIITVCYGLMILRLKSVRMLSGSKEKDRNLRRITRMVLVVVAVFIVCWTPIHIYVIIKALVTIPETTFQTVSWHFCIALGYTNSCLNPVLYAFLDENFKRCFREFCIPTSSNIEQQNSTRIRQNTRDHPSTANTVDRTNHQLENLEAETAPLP

Row | SMILES | Ki [1] [nM] | Ki [2] [nM] | EC50 [3] [nM] | Ki [4] [nM] | Ratio Ki [5] | Ratio Ki [6]
1 | C/C=C(\C)C(=O)O[C@H]1C[C@@H](C(=O)OC)[C@]2(C)CC[C@H]3C(=O)O[C@H](c4ccoc4)C[C@]3(C)[C@H]2C1=O | 153 | > 10000 | 477 | > 10000 |  | 
2 | COC(=O)[C@@H]1C[C@H](OC(=O)/C=C/c2ccc(OC)cc2OC)C(=O)[C@H]2[C@@]1(C)CC[C@H]1C(=O)O[C@H](c3ccoc3)C[C@]21C | 162 | > 10000 | 27 | > 10000 |  | 
3 | COC(=O)[C@@H]1C[C@H](OC(=O)/C=C/c2ccccc2[N+](=O)[O-])C(=O)[C@H]2[C@@]1(C)CC[C@H]1C(=O)O[C@H](c3ccoc3)C[C@]21C | 148 | > 10000 | 33 | > 10000 |  | 
4 | C=CCC(=O)O[C@H]1C[C@@H](C(=O)OC)[C@]2(C)CC[C@H]3C(=O)O[C@H](c4ccoc4)C[C@]3(C)[C@H]2C1=O |  |  |  | 3260 |  | 
5 | COC(=O)[C@@H]1C[C@H](OC(=O)/C=C/c2ccccc2OC)C(=O)[C@H]2[C@@]1(C)CC[C@H]1C(=O)O[C@H](c3ccoc3)C[C@]21C | 64.9 | > 10000 | 10 | > 10000 |  | 
6 | COC(=O)[C@@H]1C[C@H](OC(=O)/C=C/c2cc(OC)c(OC)c(OC)c2)C(=O)[C@H]2[C@@]1(C)CC[C@H]1C(=O)O[C@H](c3ccoc3)C[C@]21C | > 10000 | > 10000 | 1800 | > 10000 |  | 
7 | COC(=O)[C@@H]1C[C@H](OC(=O)/C=C/c2cc(OC)ccc2OC)C(=O)[C@H]2[C@@]1(C)CC[C@H]1C(=O)O[C@H](c3ccoc3)C[C@]21C | 581 | > 10000 | 38 | > 10000 |  | 
8 | COC(=O)[C@@H]1C[C@H](OC(=O)C=C(C)C)C(=O)[C@H]2[C@@]1(C)CC[C@H]1C(=O)O[C@H](c3ccoc3)C[C@]21C | 385 | 284 | 698 | 2630 | 6.8 | 0.73
9 | C=C(C)CC(=O)O[C@H]1C[C@@H](C(=O)OC)[C@]2(C)CC[C@H]3C(=O)O[C@H](c4ccoc4)C[C@]3(C)[C@H]2C1=O | 6 | 362 | 25 | > 10000 |  | 60
10 | COC(=O)[C@@H]1C[C@H](OC(=O)/C=C/c2ccc(OC)cc2)C(=O)[C@H]2[C@@]1(C)CC[C@H]1C(=O)O[C@H](c3ccoc3)C[C@]21C | 135 | > 10000 | 21 | > 10000 |  | 
11 | COC(=O)[C@@H]1C[C@H](OC(=O)/C=C/c2ccccc2C(F)(F)F)C(=O)[C@H]2[C@@]1(C)CC[C@H]1C(=O)O[C@H](c3ccoc3)C[C@]21C | 130 | > 10000 | 20 | > 10000 |  | 
12 | COC(=O)[C@@H]1C[C@H](OC(=O)/C=C/c2ccccc2)C(=O)[C@H]2[C@@]1(C)CC[C@H]1C(=O)O[C@H](c3ccoc3)C[C@]21C | 9.6 | 52 | 7 | 700 | 73 | 5.4
13 | COC(=O)[C@@H]1C[C@H](OC(=O)/C=C/c2ccsc2)C(=O)[C@H]2[C@@]1(C)CC[C@H]1C(=O)O[C@H](c3ccoc3)C[C@]21C | 304 | 18 | 582 | 228 | 0.75 | 0.06
14 | C/C=C/C(=O)O[C@H]1C[C@@H](C(=O)OC)[C@]2(C)CC[C@H]3C(=O)O[C@H](c4ccoc4)C[C@]3(C)[C@H]2C1=O | 25.3 | 540 | 11 | > 10000 |  | 21
15 | C=CC(=O)O[C@H]1C[C@@H](C(=O)OC)[C@]2(C)CC[C@H]3C(=O)O[C@H](c4ccoc4)C[C@]3(C)[C@H]2C1=O | 18.1 | 979 | 137 | > 10000 |  | 54
16 | C=C(C)C(=O)O[C@H]1C[C@@H](C(=O)OC)[C@]2(C)CC[C@H]3C(=O)O[C@H](c4ccoc4)C[C@]3(C)[C@H]2C1=O | 34 | > 10000 |  | 7820 | 221 | 
17 | COC(=O)[C@@H]1C[C@H](OC(=O)/C=C/c2ccc3c(c2)OCO3)C(=O)[C@H]2[C@@]1(C)CC[C@H]1C(=O)O[C@H](c3ccoc3)C[C@]21C | 323 | 2820 | 50 | > 10000 |  | 8.7
18 | C=CC(C)C(=O)O[C@H]1C[C@@H](C(=O)OC)[C@]2(C)CC[C@H]3C(=O)O[C@H](c4ccoc4)C[C@]3(C)[C@H]2C1=O (some centres undefined) | 28.8 | 439 | 37 | 3030 | 105 | 15
19 | COC(=O)[C@@H]1C[C@H](OC(=O)/C=C/c2ccc(C(F)(F)F)cc2)C(=O)[C@H]2[C@@]1(C)CC[C@H]1C(=O)O[C@H](c3ccoc3)C[C@]21C | > 10000 | > 10000 | 642 | > 10000 | 1 | 1
20 | COC(=O)[C@@H]1C[C@H](OC(=O)/C=C/c2cccnc2)C(=O)[C@H]2[C@@]1(C)CC[C@H]1C(=O)O[C@H](c3ccoc3)C[C@]21C | > 10000 | 334 | 1760 | 4890 |  | 
21 | COC(=O)[C@@H]1C[C@H](OC(=O)/C=C/c2ccc([N+](=O)[O-])cc2)C(=O)[C@H]2[C@@]1(C)CC[C@H]1C(=O)O[C@H](c3ccoc3)C[C@]21C | 281 | > 10000 | 32 | > 10000 |  | 
22 | COC(=O)[C@@H]1C[C@H](OC(=O)/C=C/c2cc(C(F)(F)F)ccc2C(F)(F)F)C(=O)[C@H]2[C@@]1(C)CC[C@H]1C(=O)O[C@H](c3ccoc3)C[C@]21C | > 10000 | > 10000 | 1210 | 5870 |  | 
